Experiments:
Cynomolgus monkey [1] = experiment: Ratio of uptake in medulla to cerebellum of anesthetized cynomolgus monkey after 105 mins; format: ADME, organism-based; settings: in vivo, 1.75 h
In short: (§1)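 Baseline microPET (Concorde P4) in anesthetized cynomolgus monkey after injection of the [11C]-labelled tracer. Regional time-activity curves were taken, and each region's uptake was divided by cerebellum uptake (low-SERT reference) at 65, 85 and 105 min postinjection.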

Cynomolgus monkey [2] = experiment: Uptake in anesthetized cynomolgus monkey cerebellum after 1.5 mins; format: ADME, organism-based; settings: in vivo, 0.025 h
In short: (§2)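 Baseline microPET (Concorde P4) regional brain time-activity curves in anesthetized cynomolgus monkey following injection of the [11C]-labelled tracer, with radioactivity followed over the scan.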

Cynomolgus monkey [3] = experiment: Uptake in anesthetized cynomolgus monkey midbrain after 6.5 mins; format: ADME, organism-based; settings: in vivo
In short: (§3)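 Baseline microPET scan (P4 scanner) of anesthetized cynomolgus monkeys after injection of the carbon-11 labelled nortropane tracer. Two baseline studies were run per tracer. Radioactivity was followed over time in regional brain time-activity curves.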

Cynomolgus monkey [4] = experiment: Uptake in anesthetized cynomolgus monkey medulla after 27.5 mins; format: ADME, organism-based, Medulla of organ; settings: in vivo; in short: as §3
Cynomolgus monkey [5] = experiment: Uptake in anesthetized cynomolgus monkey medulla after 2.5 mins; format: ADME, organism-based, Medulla of organ; settings: in vivo; in short: as §3
Cynomolgus monkey [6] = experiment: Uptake in anesthetized cynomolgus monkey putamen after 35.0 mins; format: ADME, organism-based; settings: in vivo
In short: (§4)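 Baseline microPET (Concorde P4) scan in anesthetized cynomolgus monkeys after injection of the carbon-11 labeled tracer, with no chase drug. Regional brain time-activity curves were followed over the scan. Tracer radiochemical purity and specific activity were determined by analytical HPLC at the time of injection.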

Cynomolgus monkey [7] = experiment: Uptake in anesthetized cynomolgus monkey midbrain after 0.5 mins; format: ADME, organism-based; settings: in vivo; in short: as §3
Cynomolgus monkey [8] = experiment: Uptake in anesthetized cynomolgus monkey pons after 18.5 mins; format: ADME, organism-based; settings: in vivo; in short: as §4
Cynomolgus monkey [9] = experiment: Uptake in anesthetized cynomolgus monkey putamen after 15.5 mins; format: ADME, organism-based; settings: in vivo; in short: as §4
Cynomolgus monkey [10] = experiment: Uptake in anesthetized cynomolgus monkey caudate after 115.0 mins; format: ADME, organism-based, Caudate nucleus; settings: in vivo; in short: as §2
Cynomolgus monkey [11] = experiment: Ratio of uptake in occipital to cerebellum of anesthetized cynomolgus monkey after 65 mins; format: ADME, organism-based; settings: in vivo; in short: as §1
Cynomolgus monkey [12] = experiment: Uptake in anesthetized cynomolgus monkey pons after 1.5 mins; format: ADME, organism-based, Macaca mulatta; settings: rhesus monkey, in vivo, 0.025 h; in short: as §3
Cynomolgus monkey [13] = experiment: Uptake in anesthetized cynomolgus monkey medulla after 9.5 mins; format: ADME, organism-based, Medulla of organ; settings: in vivo; in short: as §3
Cynomolgus monkey [14] = experiment: Uptake in anesthetized cynomolgus monkey frontal after 4.5 mins; format: ADME, organism-based, Frontal cortex; settings: in vivo, 0.075 h; in short: as §3
Cynomolgus monkey [15] = experiment: Uptake in anesthetized cynomolgus monkey frontal after 27.5 mins; format: ADME, organism-based, Frontal cortex; settings: in vivo; in short: as §3
Cynomolgus monkey [16] = experiment: Uptake in anesthetized cynomolgus monkey cerebellum after 35.0 mins; format: ADME, organism-based, Macaca mulatta; settings: rhesus monkey, in vivo; in short: as §2
Cynomolgus monkey [17] = experiment: Uptake in anesthetized cynomolgus monkey putamen after 75.0 mins; format: ADME, organism-based; settings: in vivo, 1.25 h; in short: as §4
Cynomolgus monkey [18] = experiment: Uptake in anesthetized cynomolgus monkey pons after 95.0 mins; format: ADME, organism-based; settings: in vivo; in short: as §4
Cynomolgus monkey [19] = experiment: Uptake in anesthetized cynomolgus monkey cerebellum after 2.5 mins; format: ADME, organism-based, Macaca mulatta; settings: rhesus monkey, in vivo; in short: as §2
Cynomolgus monkey [20] = experiment: Ratio of uptake in pons to cerebellum of anesthetized cynomolgus monkey after 105 mins; format: ADME, organism-based; settings: in vivo, 1.75 h; in short: as §1
Cynomolgus monkey [21] = experiment: Uptake in anesthetized cynomolgus monkey putamen after 2.5 mins; format: ADME, organism-based; settings: in vivo; in short: as §4
Cynomolgus monkey [22] = experiment: Uptake in anesthetized cynomolgus monkey midbrain after 15.5 mins; format: ADME, organism-based; settings: in vivo; in short: as §3
Cynomolgus monkey [23] = experiment: Uptake in anesthetized cynomolgus monkey medulla after 22.5 mins; format: ADME, organism-based, Medulla of organ; settings: in vivo, 0.375 h; in short: as §3
Cynomolgus monkey [24] = experiment: Uptake in anesthetized cynomolgus monkey thalamus after 45.0 mins; format: ADME, organism-based; settings: in vivo, 0.75 h; in short: as §4
Cynomolgus monkey [25] = experiment: Uptake in anesthetized cynomolgus monkey occipital after 0.5 mins; format: ADME, organism-based, Occipital cortex; settings: in vivo; in short: as §3
Cynomolgus monkey [26] = experiment: Uptake in anesthetized cynomolgus monkey frontal after 35.0 mins; format: ADME, organism-based, Frontal cortex; settings: in vivo; in short: as §3
Cynomolgus monkey [27] = experiment: Uptake in anesthetized cynomolgus monkey putamen after 27.5 mins; format: ADME, organism-based; settings: in vivo; in short: as §4
Cynomolgus monkey [28] = experiment: Uptake in anesthetized cynomolgus monkey medulla after 0.5 mins; format: ADME, organism-based, Medulla of organ; settings: in vivo; in short: as §3
Cynomolgus monkey [29] = experiment: Uptake in anesthetized cynomolgus monkey occipital after 2.5 mins; format: ADME, organism-based, Macaca mulatta, Occipital cortex; settings: rhesus monkey, in vivo; in short: as §3
Cynomolgus monkey [30] = experiment: Uptake in anesthetized cynomolgus monkey medulla after 55.0 mins; format: ADME, organism-based, Medulla of organ; settings: in vivo; in short: as §3
Cynomolgus monkey [31] = experiment: Uptake in anesthetized cynomolgus monkey frontal after 9.5 mins; format: ADME, organism-based, Frontal cortex; settings: in vivo; in short: as §3
Cynomolgus monkey [32] = experiment: Uptake in anesthetized cynomolgus monkey thalamus after 9.5 mins; format: ADME, organism-based; settings: in vivo; in short: as §4
Cynomolgus monkey [33] = experiment: Uptake in anesthetized cynomolgus monkey thalamus after 105.0 mins; format: ADME, organism-based; settings: in vivo, 1.75 h; in short: as §4
Cynomolgus monkey [34] = experiment: Ratio of uptake in putamen to cerebellum of anesthetized cynomolgus monkey after 85 mins; format: ADME, organism-based; settings: in vivo; in short: as §1
Cynomolgus monkey [35] = experiment: Uptake in anesthetized cynomolgus monkey cerebellum after 18.5 mins; format: ADME, organism-based, Macaca mulatta; settings: rhesus monkey, in vivo; in short: as §2

`[11CH3]OC(=O)[C@@H]1C2CCC(C[C@@H]1c1cccc(/C=C/Br)c1)N2` (stereo not given in full) showed a Ratio (Cynomolgus monkey [1]) of 1.7, a Drug uptake (Cynomolgus monkey [2]) of 0.35 and a Drug uptake (Cynomolgus monkey [3]) of 4.84. For the same compound, the Drug uptake (Cynomolgus monkey [4]) was 7.08, the Drug uptake (Cynomolgus monkey [5]) was 1.32 and the Drug uptake (Cynomolgus monkey [6]) was 7. It also gave a Drug uptake (Cynomolgus monkey [7]) of 0.01, a Drug uptake (Cynomolgus monkey [8]) of 6.46 and a Drug uptake (Cynomolgus monkey [9]) of 6.07. It also gave a Drug uptake (Cynomolgus monkey [10]) of 6.42, a Ratio (Cynomolgus monkey [11]) of 0.8 and a Drug uptake (Cynomolgus monkey [12]) of 0.34. It also gave a Drug uptake (Cynomolgus monkey [13]) of 5.99, a Drug uptake (Cynomolgus monkey [14]) of 1.57 and a Drug uptake (Cynomolgus monkey [15]) of 3.61. The Drug uptake (Cynomolgus monkey [16]) was 5.92, the Drug uptake (Cynomolgus monkey [17]) was 7.45 and the Drug uptake (Cynomolgus monkey [18]) was 8.08. For the same compound, the Drug uptake (Cynomolgus monkey [19]) was 1.1, the Ratio (Cynomolgus monkey [20]) was 1.8 and the Drug uptake (Cynomolgus monkey [21]) was 1.01. The Drug uptake (Cynomolgus monkey [22]) was 6.32, the Drug uptake (Cynomolgus monkey [23]) was 6.96 and the Drug uptake (Cynomolgus monkey [24]) was 6.07. For the same compound, the Drug uptake (Cynomolgus monkey [25]) was 0.01, the Drug uptake (Cynomolgus monkey [26]) was 3.7 and the Drug uptake (Cynomolgus monkey [27]) was 6.85. The Drug uptake (Cynomolgus monkey [28]) was 0.02, the Drug uptake (Cynomolgus monkey [29]) was 0.65 and the Drug uptake (Cynomolgus monkey [30]) was 7.31. The Drug uptake (Cynomolgus monkey [31]) was 2.85, the Drug uptake (Cynomolgus monkey [32]) was 4.3 and the Drug uptake (Cynomolgus monkey [33]) was 6.47. The Ratio (Cynomolgus monkey [34]) was 1.6 and the Drug uptake (Cynomolgus monkey [35]) was 6.13.

From ChEMBL document CHEMBL1137333, “Synthesis, radiosynthesis, and biological evaluation of carbon-11 labeled 2beta-carbomethoxy-3beta-(3'-((Z)-2-haloethenyl)phenyl)nortropanes: candidate radioligands for in vivo imaging of the serotonin transporter with positron emission tomography” (J Med Chem, 2006)
